# Screens (PubChem)
# Keap1 Nrf2 FP: Keap1-Nrf2 protein-protein interaction inhibitors, primary screen, biochemical, fluorescence polarization, single point; Kelch-like ECH-associated protein 1 (Homo sapiens), Q14145; Keap1 Kelch-Nrf2 peptide fluorescence polarization, 1536-well; inhibition, % at 9.4 µM; 0.15% of 340,000 active; in the data active = inhibition above about 12%;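 note: human Keap1 Kelch domain with fluorescein labeled Nrf2 9mer peptide probe; higher means more block of Keap1 binding to Nrf2 peptide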
# A3G deaminase: APOBEC3G DNA deaminase inhibitors, primary screen, biochemical, fluorescence, single-stranded DNA substrate, uHTS; DNA dC->dU-editing enzyme APOBEC-3G (Homo sapiens), Q9HC16; recombinant A3G, ssDNA deamination FAM/TAMRA fluorescence; inhibition, % at 20 µM; 0.28% of 330,000 active;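 active = inhibition of at least 40% at 20 µM, with no more than 30% in the related APOBEC3A deaminase screen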
# Target sequence (Q9HC16 whole entry, looked up): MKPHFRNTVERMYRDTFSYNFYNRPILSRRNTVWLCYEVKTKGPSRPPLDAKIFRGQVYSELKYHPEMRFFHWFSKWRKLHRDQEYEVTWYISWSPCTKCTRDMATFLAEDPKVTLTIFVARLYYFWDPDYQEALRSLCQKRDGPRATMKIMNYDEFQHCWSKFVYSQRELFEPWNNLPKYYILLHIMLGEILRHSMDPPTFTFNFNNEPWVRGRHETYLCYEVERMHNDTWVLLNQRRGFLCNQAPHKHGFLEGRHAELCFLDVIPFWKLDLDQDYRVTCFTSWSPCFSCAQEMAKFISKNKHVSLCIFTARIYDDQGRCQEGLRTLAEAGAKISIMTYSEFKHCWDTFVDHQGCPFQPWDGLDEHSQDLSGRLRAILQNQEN
# LANA DNA inh: inhibitors of KSHV C-LANA binding to DNA, primary screen, biochemical, fluorescence polarization, FAM-LBS DNA, MBP-C-LANA, single point | Kaposi's sarcoma herpesvirus LANA C-terminal domain (residues 932-1162) DNA binding | inhibition, % at 9 µM | 0.078% of 340,000 active | AID 504423, 2011;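 active = highest replicate inhibition at or above 60% at 9 µM, even if other replicates fall short; inactive = all replicates below 60% inhibition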
# CAL PDZ FP-1: untagged CAL PDZ binding inhibitors, primary screen, biochemical, fluorescence polarization, HTS; Golgi-associated PDZ and coiled-coil motif-containing protein (Homo sapiens), Q9HD26; purified CAL PDZ, TMR-peptide fluorescence polarization, 1 h; inhibition, % at 24.9 µM; 0.92% of 300,000 active; AID 602252, 2012;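 active = mean inhibition of at least 30% with at least half of replicates also reaching 30%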
# A3A deaminase: APOBEC3A ssDNA deaminase inhibitors, primary screen, selectivity assay for APOBEC3G inhibitor project, biochemical, FAM/TAMRA oligo cleavage fluorescence; DNA dC->dU-editing enzyme APOBEC-3A (Homo sapiens), P31941; recombinant A3A, FAM/TAMRA ssDNA deamination fluorescence; inhibition, % at 20 µM; 0.41% of 330,000 active;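 active = at least 40% inhibition at 20 µM here, with at most 30% in a related deaminase screen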
# Target sequence (P31941 whole entry, looked up): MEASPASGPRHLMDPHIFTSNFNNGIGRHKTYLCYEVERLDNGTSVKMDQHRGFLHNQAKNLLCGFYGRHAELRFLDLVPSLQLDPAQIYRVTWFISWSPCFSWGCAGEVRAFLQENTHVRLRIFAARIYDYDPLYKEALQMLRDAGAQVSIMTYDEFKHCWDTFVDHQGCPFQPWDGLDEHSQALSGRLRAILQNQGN
# CAL PDZ FP-2: CAL PDZ peptide-binding inhibitors, primary screen, biochemical, fluorescence polarization, Cer-tagged CAL PDZ, HTS. Golgi-associated PDZ and coiled-coil motif-containing protein (Homo sapiens), Q9HD26. purified CAL PDZ, TMR-peptide fluorescence polarization, 1 h. inhibition, % at 20 µM. 0.02% of 330,000 active;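 active = highest replicate inhibition of at least 40%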
#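 System: purified tagged CAL PDZ domain construct (CerCALP). Schedule: 1 h incubation at room temperature before polarization reading. Medium: 25 mM sodium phosphate pH 7.4, 150 mM NaCl, TCEP, IgG, Thesit. Read-out: percent inhibition from loss of millipolarization. Measured by: FP readout, S and P plane fluorescence. Probe or stimulus: fluorescent TMR peptide probe.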
# Keap1 TSA: Keap1 Kelch domain binders by thermal stabilisation, dose response, biophysical, thermal shift, RT-PCR instrument, cherry-pick; 8% of 400 active; shares compounds with Keap1 Nrf2 FP; AID 651823, 2012; delta Tm; stronger effect = higher value; max delta Tm, degrees C; in the data active = max delta Tm above about 0.48 degrees C
# Dye-only ctr: Sypro Orange dye melt without protein, dose response, artefact control for Keap1-Nrf2 interaction inhibitor project, biochemical, thermal shift counterscreen, cherry-pick. shares compounds with Keap1 Nrf2 FP. Sypro Orange dye-only thermal melt, no protein, delta Tm; top dose 26 µM. delta Tm, degrees C (concentration not given with the values). 140 tested, under 10 active;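 active = at highest dose tested, delta Tm positive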
# Hits are given with their value; – = inactive; · = not tested or not shown. A selection: hits, their analogues and other compounds. The true share with any hit is near 1.7%.
SMILES,Keap1 Nrf2 FP,A3G deaminase,LANA DNA inh,CAL PDZ FP-1,A3A deaminase,CAL PDZ FP-2,Keap1 TSA,others
COc1ccc(CCNC(=O)c2coc3ccccc3c2=O)cc1OC,–,–,–,–,–,–,·,
COCCCNC(=O)c1ccc2c3c(onc13)-c1ccccc1C2=O,79,–,–,·,–,–,–,
CC1CCCC/C1=N\NC(=S)NCCc1ccccc1 (centres undefined),–,–,–,·,–,–,·,
CN(C(=O)c1ccc(NC(=O)Cc2ccc([N+](=O)[O-])cc2)cc1)C1CC1,–,–,–,–,–,–,·,
O=C(CSc1nc2c(c(=O)[nH]1)CCC2)Nc1cccc(F)c1,–,–,–,–,–,–,·,
Cc1cc2nc3s/c(=C/c4ccc(-c5ccccc5C(=O)O)o4)c(=O)n3c2cc1C,–,–,–,–,–,–,·,
c1ccc(-n2ncc3c(NCC4CCCO4)ncnc32)cc1 (centres undefined),12,–,–,–,–,–,–,
O=c1nc(-c2ccccc2)n(-c2ccccc2)[nH]1,–,–,–,–,–,–,·,
CCn1c2c(c(C)cc1=O)C(=O)CC(C)(C)C2,–,–,–,–,–,–,·,
CCn1cc(Br)c(C(=O)N2CCN(c3ccccc3)CC2)n1,–,–,–,–,–,–,·,
COc1ccc2[nH]c(=O)c(CN(C)C(=O)c3cccs3)cc2c1,–,–,–,–,–,–,·,
COc1ccc2nc3ccccc3[n+]([O-])c2c1,39,·,–,–,·,–,–,
Cc1nc(-c2ccc(S(=O)(=O)N3CCCN(CCc4ccccc4)CC3)s2)cs1,63,–,–,·,–,–,–,
C=CCOC(=O)C1=C[C@H](c2csc3ccccc23)C[C@H](OCc2ccc(CO)cc2)O1,17,–,–,–,–,–,–,Dye-only ctr=–
Cc1cc[n+](-c2[nH]c(=O)sc2/C=N/N=C(\[O-])c2ccncc2)cc1C,–,–,–,–,–,–,·,
Cc1ccc(O)c(C(CC(=O)NCc2ccco2)c2ccccc2)c1 (centres undefined),–,–,–,–,–,–,·,
O=C(Nn1cnnc1)c1ccc(Cl)c(Cl)c1,22,–,–,·,–,–,–,
COc1ccc(Nc2nc3ccccc3nc2-n2nc(C)cc2C)cc1,43,–,–,–,–,–,–,
CCOC(=O)[C@H]1[C@H]2COc3ccc(C)cc3[C@@H]2N2C(=O)[C@@H](C)NC(=O)[C@@]12C,–,–,–,–,–,–,·,
CN(C)c1ccc2cc(S(=O)(=O)O)cc(O)c2c1,12.0,·,–,·,·,–,–,
Cc1cc[n+](-c2[nH]c(=O)sc2/C=N/N=C(\[O-])c2ccccc2)cc1C,43,·,62,–,·,·,–,
CCC(C(=O)NC1C(=O)N2C(C(=O)O)=C(CSc3nnc(C)s3)CSC12)c1ccccc1 (centres undefined),30,–,–,·,–,–,–,Dye-only ctr=–
O=C(CN1CCCC1)N/N=C/c1c(O)ccc2ccccc12,–,–,–,–,–,–,·,
CCCCCCOC(=O)C(C#N)c1nc2ccccc2nc1N1CCOCC1 (centres undefined),20,–,–,·,–,–,–,
Clc1ccc(C2=CC(c3ccco3)n3ncnc3N2)cc1 (centres undefined),28,–,–,–,–,–,–,Dye-only ctr=–
SMILES,Keap1 Nrf2 FP,A3G deaminase,LANA DNA inh,CAL PDZ FP-1,A3A deaminase,CAL PDZ FP-2,Keap1 TSA,others
COc1cc([N+](=O)[O-])ccc1NC(=O)C[n+]1cccc(C(C)=O)c1,–,–,–,–,–,–,·,
Cn1c(SCC(=O)c2cc(Cl)c(Cl)s2)nnc1-c1ccco1,32,–,–,·,–,–,–,
Cc1ccc(C)c(OCCC(=O)OCC(=O)Nc2cccc(S(=O)(=O)N3CCCC3)c2)c1,–,–,–,–,–,–,·,
C/C(C/C(C)=C1/SC(=S)NC1=O)=C1\SC(=S)NC1=O,49,·,–,–,·,–,2,
COCCCn1c(=O)c2ccccc2n(Cc2cc(C(=O)OC)ccc2OC)c1=O,–,–,–,–,–,–,·,
NC(=O)C1CC(=O)N(c2ccc(OCc3c(Cl)cccc3Cl)cc2)C1 (centres undefined),–,–,–,–,–,–,·,
S=C(NCC1COc2ccccc2O1)Nc1ccccc1 (centres undefined),–,–,–,–,–,–,·,
CCOC(=O)N1CCN(Cc2ccccc2F)CC1,–,–,–,–,–,–,·,
Cc1nc2sccn2c(=O)c1S(=O)(=O)NCC(C)c1ccccc1 (centres undefined),–,–,–,·,–,–,·,
COC(=O)c1cc(S(=O)(=O)N2CCCCCC2)cn1C,–,–,–,–,–,–,·,
CCOC(=O)N1CCN(Cc2ccccc2Cl)CC1,15,–,–,–,–,–,–,
CCN1CCN(S(=O)(=O)c2ccc(Cl)c(C(=O)NC3CCC(C)CC3)c2)CC1 (centres undefined),29,–,–,·,–,–,–,Dye-only ctr=–
CC[n+]1c(/C=C/c2ccc(N(C)C)cc2)ccc2ccccc21,–,·,–,–,·,–,·,
O=C(CCCCl)NC(=S)Nc1ccc(N2CCOCC2)cc1,33,–,–,·,–,–,–,Dye-only ctr=–
OC(CNCC1CCCO1)Cn1c2ccccc2c2ccccc21 (centres undefined),–,–,–,–,–,–,·,
Cc1cscc1NC(=O)/C=C/C(=O)O,33,–,–,·,–,–,–,
NC(=O)COc1ccc(NC(=O)CC23CC4CC(CC(C4)C2)C3)cc1,22,–,–,–,–,–,–,
O=c1[nH]c(N/N=C\c2ccc3c(c2)OCO3)nc2ccccc12,–,–,–,–,–,–,·,
Clc1nssc1=Nc1ccc(Br)cc1,–,·,–,–,·,–,·,
CC1CCN(c2ccc3c(c2)S(=O)(=O)c2ccccc2C3=O)CC1,21,–,–,–,–,–,–,
